Here are results for 58 compounds from PubChem BioAssay AID1217 (Sanford-Burnham Center for Chemical Genomics, 2008).

One may read the inhibition as the drop in the measured response relative to a control, in per cent.

The campaign covered roughly 190,000 compounds. About 1,300 (0.68%) were called active. Only a selection was taken, and actives are over-represented in it overall. A number with no mark means an inactive call.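 Rule for the calls: active = primary screen inhibition at 20 µM above a set limit (cut at about 50% in these data); inactive = the rest.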

The test system of the assay is diaphorase (Clostridium kluyveri). The assay can be described thus: compounds blocking diaphorase resazurin reduction – biochemical, uHTS, resorufin fluorescence, counter-screen for diaphorase-coupled primary assays, primary screen (AID 1217).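 Note: plate controls were DMSO with full reaction for no effect and wells lacking NADH for full effect.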 Particulars: diaphorase resazurin-to-resorufin fluorescence, NADH, 16 min; at 20 µM; hits give high values; bacterial (C. kluyveri) enzyme, not human. The gist of the method:
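Assay system – diaphorase enzyme from Clostridium kluyveri · Amount – diaphorase 0.14 U/mL (working solution) · Times – reaction incubation of 16 min at room temperature · Controls – No-NADH positive control and DMSO neutral control · Signal – resorufin fluorescence 544/590 nm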
Background: The colour change of resazurin is a common sign of viable cells or microbes.
As to `CC(=O)n1cc([C@@H]2C=C(C(=O)N3CCN(Cc4ccc5c(c4)OCO5)CC3)O[C@H](OCc3ccc(CO)cc3)C2)c2ccccc21`, the inhibition is 53.6% (active).
On to `CCOc1ccc(-n2c(O)c(/C=N/Nc3nc(C)cc(C)n3)c3ccccc3c2=O)cc1`, for which the inhibition was -1.1%.
Take `S=C(NCC1CCCO1)N1CCN(c2ccc(Cl)c(Cl)c2)CC1` (stereo not drawn): the inhibition is 21.1%.
For the compound `COc1ccc(/C=C/CN2CCN(Cc3ccc(C)cc3)C(CCO)C2)cc1` (stereo not drawn), the inhibition was 7.2%.
For `CN(Cc1cc2cc(F)ccc2[nH]1)Cc1nc(-c2cnccn2)no1`, the inhibition was 15.3%.
`N/C(=N\OC(=O)Cc1ccccc1[N+](=O)[O-])c1ccc(Br)cc1`: the inhibition is 23.2%.
Turning to `COc1ccc(C(=O)Nc2cccnc2)cc1C(=O)Nc1cccnc1`, the inhibition was -17.7%.
In the case of `CC(=O)c1c(O)cc2n(c1=O)-c1ccc(Cl)cc1C2(C)C` it was 18.3%.
The same measure for `Cc1ccccc1N/N=C/c1ccc(N2CCOCC2)cc1`: 13.9%; for `CC(/C=N/NC(=O)c1cc(-c2ccc3ccccc3c2)n[nH]1)=C\c1ccco1`: 5.2%; for `CCOC(=O)C1(CC2CCCCO2)CCN(Cc2nc(-c3cccs3)oc2C)CC1` (stereo not drawn): 56.2% (active).
`CC(C)(C)c1csc(NC2=NS(=O)(=O)c3ccccc32)n1`: the inhibition was 15.4%.
Regarding `COc1cccc(/C=N/Nc2ncc(C(F)(F)F)cc2Cl)c1O`, the inhibition was 0%.
As to `OCCC1CN(Cc2cccc(OC3CCCC3)c2)CCN1Cc1ccsc1` (stereo not drawn), the inhibition was 8.6%.
As for `CCN(CC)C(=O)Cn1cc(S(=O)(=O)CC(=O)NCc2ccc3c(c2)OCO3)c2ccccc21`, the inhibition is 10.1%.
In the case of `Cn1ncc2c(NNC(=O)Cc3cccc4ccccc34)ncnc21` it was 8.6%; in that of `O=C(CSc1nnc(-c2cccnc2)n1Cc1ccco1)c1ccc(Cl)cc1`, 16.4%.
In the case of `C/C(=N\NC(=O)OC(C)(C)C)c1ccc[nH]1`, the inhibition is 1.8%.
Take `CCOc1ccccc1Nc1ccc(C(=O)O)cc1[N+](=O)[O-]`: the inhibition was 9.2%.
Turning to `COc1ccc(CN2CCC(c3nc4ccc(Cl)cc4[nH]3)CC2)cc1`, the inhibition was 2.5%.
Take `CCNc1ccc(C(=O)OCC(=O)N2c3ccccc3NC(=O)C2(C)C)cc1[N+](=O)[O-]`: the inhibition is 19.8%.
Regarding `CCn1cc(C(=O)NCc2ccc3c(c2)OCO3)c2cc(OC)c(OC)cc2c1=O`, the inhibition was 59.4% (active).
For `Cc1nc(-c2ccccc2)sc1C(=O)/C=C/c1ccccc1`, the inhibition was 13.8%.
Consider `O=C(C(Cl)Cl)N1CCN(c2ccccn2)CC1`, for which the inhibition was 3%.
The same measure for `Cc1cc(C)n(CC(=O)Nc2ccc([N+](=O)[O-])cc2)n1`: 19.4%.
As for `Cc1cc(C)cc(NC(=O)Cn2cnc3c(nnn3Cc3ccc(F)cc3)c2=O)c1`, the inhibition was 1.8%.
`CCCCN(C)C(=O)c1ccc2c(c1)N(CC)C(=O)c1ccccc1S2(=O)=O`: the inhibition is 4.6%.
As for `Cc1ccnc(-n2sc3ccccc3c2=O)n1`, the inhibition is 57% (active).
With `Cc1cc2c(cc1C)[n+](C)cn2CC(O)COCC1CC=CCC1` (stereo not drawn), the inhibition was 1.5%.
On to `COc1ccc(C=Nc2cccc3ncccc23)cc1`, for which the inhibition was 39.7%.
Consider `O=C(N1CCCCC1)N1CCN(C(=O)N2CCCCC2)CC1`, for which the inhibition was -5.4%.
Take `O=C(Cc1ccc(-n2c(=O)[nH]c3ccccc3c2=O)cc1)N1CCN(c2cccc(Cl)c2)CC1`: the inhibition is 19.4%.
`COC(=O)/C=C\C(=O)Nc1cccc([N+](=O)[O-])c1`: the inhibition was -5.8%.
For the compound `O=C(CSc1nnc(-c2cccnc2)n1Cc1ccco1)c1ccc(Cl)c(Cl)c1`, the inhibition was 4%.
`CN(CC#CCC(c1ccccc1)c1ccccc1)C(C)(C)C`: the inhibition was 17.9%.
Consider `Cc1cccc(C2c3[nH]c4ccccc4c3CCN2C(=O)c2cc(-c3cccn3C)n[nH]2)n1` (stereo not drawn), for which the inhibition is 37%.
In the case of `CN(CCc1cn[nH]c1)C(=O)CC1C(=O)NCCN1Cc1cccc(Oc2ccccc2)c1` (stereo not drawn) it was 8.5%.
As to `Cn1c(=O)c([N+](=O)[O-])c(Oc2ccccc2)c2ccccc21`, the inhibition was 82.2% (active).
Regarding `C(=C\c1ccccc1)/CSc1nnc(-c2cccnc2)n1Cc1ccco1`, the inhibition was 53.4% (active).
In the case of `c1ccc(-c2cc3c(NCC4COc5ccccc5O4)ncnc3s2)cc1` (stereo not drawn), the inhibition is 14.4%.
In the case of `COc1cc(N/C=C2\CC(=O)NC(C)=C2C#N)cc(OC)c1OC` it was 51.1% (active).
Take `CC(=O)Nc1ccc(S(=O)(=O)N(CCc2ccccc2)CC(=O)N/N=C/c2ccc(C(=O)O)cc2)cc1`: the inhibition is 0.3%.
`CCN1C(=O)c2cccc3c(N)ccc1c23`: the inhibition is 57.3% (active).
For the compound `Cc1cccc(C(=O)NNC(=O)c2cccc([N+](=O)[O-])c2)c1`, the inhibition was 10.9%.
With `CCCCCCCNc1nc(Cl)nc(NCCO)n1`, the inhibition is -16.1%.
Take `O=C(Oc1cccc(NC2=NS(=O)(=O)c3ccccc32)c1)c1ccncc1`: the inhibition was 50.9% (active).
On to `COc1ccc(NC(=S)NCCN2CCC(C)CC2)cc1`, for which the inhibition was -1.3%.
Consider `Cc1ccc(O)c(NC(=S)NC(=O)COc2ccc(Br)cc2)c1`, for which the inhibition was 1.8%.
Consider `Cc1ccc(S(=O)(=O)N/N=C\c2cc3c(cc2[N+](=O)[O-])OCO3)cc1`, for which the inhibition was 37.8%.
On to `Cc1cccc(NC(=O)CSc2nnc(-c3ccco3)o2)c1`, for which the inhibition was 9.8%.
Regarding `O=c1c(-c2ccccc2)coc2cc(O)ccc12`, the inhibition was -8.4%.
On to `CCC(C)(C)N=C(NC#N)Nc1cccnc1`, for which the inhibition was 59.6% (active).
For the compound `COc1ccc(N2CCN(c3ccc([N+](=O)[O-])nc3)CC2)cc1`, the inhibition is -1%.
In the case of `O=C(NNC(=O)C1CCN(c2ncccn2)CC1)c1ccccc1`, the inhibition was -1.9%.
With `Cc1ccc(S(=O)(=O)CC(=O)Nc2c(C)n(C)n(-c3ccccc3)c2=O)cc1`, the inhibition was -0.5%.
In the case of `COc1ccc(NS(=O)(=O)c2cc(NC(=O)CC(=O)c3ccc([N+](=O)[O-])cc3)ccc2C)cc1` it was -19.9%.
Turning to `O=C(COC(=O)c1cc([N+](=O)[O-])ccc1NCc1ccccc1)NC1CCCCC1`, the inhibition was 3%.
On to `Cc1nc(-c2ccc(Cl)cc2)sc1C(=O)CBr`, for which the inhibition is 52.6% (active).
